Assays:
Rattus norvegicus [1] = experiment: Effect on DNA content in rat liver at 10 mg/kg/day administered for 16 days (reference value: 100 +/- 25%); format: ADME, organism-based; details: in vivo, 384 h
Rattus norvegicus [2] = experiment: Effect on adrenal gland weight in rat at 10 mg/kg/day administered for 16 days measured 24 hrs after last drug dosage relative to total body weight (reference value: 0.015 +/- 0.003%); format: ADME, organism-based; details: in vivo
Rattus norvegicus [3] = experiment: Hypocholesterolemic activity in rat assessed as [14C]cholesterol level in blood at 10 mg/kg/day administered for 1 week measured after 22 hrs on day 7 by scintillation counting analysis (reference value: 0.01 +/- 0.01%); format: functional
Procedure, shortened: (§1)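 Male rats were dosed orally for 1 week (10 mg/kg/day) or with 1% CMC. On day 7 they received 5 μCi [4-14C]cholesterol orally and were killed after 22 hr. Organs were homogenized (10% in water); 0.1-cc aliquots of homogenate, urine, blood or feces were digested with Protosol. Samples were counted in toluene/Triton X-100 (2:1) scintillant with 0.4% PPO and 0.01% POPOP. Results are % of dose per tissue, N = 6.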

Rattus norvegicus [4] = experiment: Effect on spleen weight in rat at 1 mg/kg/day administered for 16 days measured 24 hrs after last drug dosage relative to total body weight (reference value: 0.55 +/- 0.12%); format: ADME, organism-based; details: in vivo
Rattus norvegicus [5] = experiment: Hypocholesterolemic activity in rat assessed as [14C]cholesterol level in spleen at 10 mg/kg/day administered for 1 week measured after 22 hrs on day 7 by scintillation counting analysis (reference value: 1.41 +/- 1.01%); format: functional; procedure, shortened: as §1
Rattus norvegicus [6] = experiment: Hypocholesterolemic activity in Sprague-Dawley rat assessed as serum cholesterol level at 1 mg/kg/day, po administered via intubation measured on day 4 by Liebermann-Burchard reaction (reference value: 100 +/- 7%); format: functional
Rattus norvegicus [7] = experiment: Hypocholesterolemic activity in rat assessed as [14C]palmitic acid level in feces at 10 mg/kg/day administered for 1 week measured after 22 hrs on day 7 by scintillation counting analysis (reference value: 75.52 +/- 6.21%); format: functional
Procedure, shortened: (§2)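 Male Sprague-Dawley rats on lab chow dosed orally once daily for 1 week at 10 mg/kg/day, suspended in 1% CMC, or given vehicle alone. On day 7, 5 μCi [1-14C]palmitic acid given orally. Killed after 22 hr; organs made into 10% water homogenates. Aliquots of 0.1 cc of homogenate, urine, blood or feces were digested and scintillation counted. Output is % of dose per tissue, N = 6.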

Rattus norvegicus [8] = experiment: Hypocholesterolemic activity in rat assessed as [14C]cholesterol level in small intestine at 10 mg/kg/day administered for 1 week measured after 22 hrs on day 7 by scintillation counting analysis (reference value: 22.09 +/- 5.68%); format: functional; procedure, shortened: as §1
Rattus norvegicus [9] = experiment: Hypocholesterolemic activity in rat assessed as [14C]cholesterol level in liver at 10 mg/kg/day administered for 1 week measured after 22 hrs on day 7 by scintillation counting analysis (reference value: 19.80 +/- 2.93%); format: functional; procedure, shortened: as §1
Rattus norvegicus [10] = experiment: Effect on testes weight in rat at 1 mg/kg/day administered for 16 days measured 24 hrs after last drug dosage relative to total body weight (reference value: 1.08 +/- 0.08%); format: ADME, organism-based, Testis; details: in vivo
Rattus norvegicus [11] = experiment: Increase in lipase level in rat serum at 10 mg/kg/day administered for 16 days relative to control; format: functional
Procedure, shortened: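 Male Sprague-Dawley rats on rodent chow and water ad libitum; compound suspended in 1% CMC-H2O, 10 mg/kg/day by oral intubation, dose set from weekly weights; controls given 1% CMC. Serum lipase measured with a commercial serum lipase kit after 16 days of dosing; value given as percent of control, N = 8; p by Student's t test.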

Rattus norvegicus [12] = experiment: Effect on body weight in rat at 1 mg/kg/day administered for 16 days measured on day 16 (reference value: 233 +/- 16 gms); format: ADME, organism-based; details: in vivo, 384 h
Procedure, shortened: (§3)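 Male Sprague-Dawley rats with chow and water ad libitum. Compound suspended in 1% CMC-water and given orally by intubation needle at 11:00 a.m., 1, 5, 10 or 50 mg/kg/day, for 16 days. Body weight (g) recorded on days 0, 7 and 16. N = 8.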

Rattus norvegicus [13] = experiment: Hypocholesterolemic activity in rat assessed as [14C]cholesterol level in lung at 10 mg/kg/day administered for 1 week measured after 22 hrs on day 7 by scintillation counting analysis (reference value: 1.99 +/- 1.18%); format: functional; procedure, shortened: as §1
Rattus norvegicus [14] = experiment: Effect on food intake in rat at 10 mg/kg/day measured during first week (reference value: 19.1 +/- 1.7 gms); format: ADME, organism-based; details: in vivo
Procedure, shortened: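 Male rats dosed orally at 1, 5, 10 or 50 mg/kg/day in 1% CMC. Average food intake in grams per rat per week measured over a 2-week period, first and second weeks reported separately. N = 8, Student's t test against the 1% CMC control.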

Rattus norvegicus [15] = experiment: Hypocholesterolemic activity in rat assessed as [14C]palmitic acid level in liver at 10 mg/kg/day administered for 1 week measured after 22 hrs on day 7 by scintillation counting analysis (reference value: 8.06 +/- 1.33%); format: functional; procedure, shortened: as §2
Rattus norvegicus [16] = experiment: Hypocholesterolemic activity in rat assessed as [14C]palmitic acid level in testes at 10 mg/kg/day administered for 1 week measured after 22 hrs on day 7 by scintillation counting analysis (reference value: 0.22 +/- 0.10%); format: functional, Testis; procedure, shortened: as §2
Rattus norvegicus [17] = experiment: Hypocholesterolemic activity in rat assessed as [14C]palmitic acid level in heart at 10 mg/kg/day administered for 1 week measured after 22 hrs on day 7 by scintillation counting analysis (reference value: 0.23 +/- 0.10%); format: functional; procedure, shortened: as §2
Rattus norvegicus [18] = experiment: Effect on vesicular gland weight in rat at 1 mg/kg/day administered for 16 days measured 24 hrs after last drug dosage relative to total body weight (reference value: 0.10 +/- 0.04%); format: ADME, organism-based; details: in vivo
Rattus norvegicus [19] = experiment: Hypocholesterolemic activity in rat assessed as [14C]cholesterol level in large intestine at 10 mg/kg/day administered for 1 week measured after 22 hrs on day 7 by scintillation counting analysis (reference value: 19.12 +/- 5.62%); format: functional; procedure, shortened: as §1
Rattus norvegicus [20] = experiment: Hypocholesterolemic activity in [14C]palmitic acid-treated rat assessed as decrease in 14C fatty acid incorporation into cholesterol ester fraction in liver at 10 mg/kg/day administered for 1 week by scintillation counting analysis; format: functional; parameters: scale not given: the % may be the effect or the level left
Rattus norvegicus [21] = experiment: Effect on heart weight in rat at 1 mg/kg/day administered for 16 days measured 24 hrs after last drug dosage relative to total body weight (reference value: 0.37 +/- 0.04%); format: ADME, organism-based; details: in vivo
Rattus norvegicus [22] = experiment: Hypocholesterolemic activity in rat assessed as serum triglyceride level at 10 mg/kg/day administered for 8 days (reference value: 100 +/- 15%); format: functional
Procedure, shortened: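 Male Sprague-Dawley rats dosed orally at 10 mg/kg/day in 1% CMC. Serum triglycerides were measured with a stat pack kit after 8 days of dosing. Expressed as percent of vehicle control, N = 8; Student's t test.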

Rattus norvegicus [23] = experiment: Effect on body weight in rat at 10 mg/kg/day administered for 16 days measured on day 16 (reference value: 233 +/- 16 gms); format: ADME, organism-based; details: in vivo, 384 h; procedure, shortened: as §3
Rattus norvegicus [24] = experiment: Hypocholesterolemic activity in Sprague-Dawley rat assessed as serum cholesterol level at 10 mg/kg/day, po administered via intubation measured on day 16 by Liebermann-Burchard reaction (reference value: 100%); format: functional
Rattus norvegicus [25] = experiment: Hypocholesterolemic activity in rat assessed as [14C]cholesterol recover at 10 mg/kg/day administered for 1 week measured after 22 hrs on day 7 by scintillation counting analysis (reference value: 99.11%); format: functional; procedure, shortened: as §1

SMILES: Cc1ccc(OCC(=O)COc2ccc(C)cc2)cc1
- Activity (Rattus norvegicus [1]): 81%
- Activity (Rattus norvegicus [2]): 0.016%
- Activity (Rattus norvegicus [3]): 0.01%
- Activity (Rattus norvegicus [4]): 0.43%
- Activity (Rattus norvegicus [5]): 1.86%
- Activity (Rattus norvegicus [6]): 75%
- Activity (Rattus norvegicus [7]): 63.52%
- Activity (Rattus norvegicus [8]): 22.56%
- Activity (Rattus norvegicus [9]): 22.19%
- Activity (Rattus norvegicus [10]): 1.12%
- fold change (FC) (Rattus norvegicus [11]): 2
- Activity (Rattus norvegicus [12]): 234 g
- Activity (Rattus norvegicus [13]): 2.45%
- Activity (Rattus norvegicus [14]): 18.2 g
- Activity (Rattus norvegicus [15]): 9.26%
- Activity (Rattus norvegicus [16]): 0.25%
- Activity (Rattus norvegicus [17]): 0.26%
- Activity (Rattus norvegicus [18]): 0.19%
- Activity (Rattus norvegicus [19]): 12.84%
- Activity (Rattus norvegicus [20]): 46%
- Activity (Rattus norvegicus [21]): 0.38%
- Activity (Rattus norvegicus [22]): 70%
- Activity (Rattus norvegicus [23]): 234 g
- Activity (Rattus norvegicus [24]): 58%
- Activity (Rattus norvegicus [25]): 99.94%

From ChEMBL document CHEMBL3272327, “Hypocholesterolemic activity of 1,3-bis(substituted phenoxy)-2-propanones” (J Med Chem, 1976)
